Source: PubChem BioAssay
CHOP UPR activ = activators of apoptotic CHOP UPR arm, primary screen, cell-based, CHO-CHOP luciferase reporter, luminescence, uHTS; AID 449763, 2010; activation, % at 10 µM; 330,000 tested, 0.34% active; UPR activation; percent of tunicamycin response over DMSO baseline;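 active = at 10 µM dose, activation of 40% or more, normalized to positive control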;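 also: 100% = tunicamycin at 10 µg/mL and 0% = DMSO alone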
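Material: CHO-CHOP cells, stable luciferase reporter of PERK-eIF2a-CHOP signalling; quantity: 500 reporter cells seeded per well; buffer or medium: F12 medium containing 10% fetal bovine serum; compound: one dose, 10 µM in 0.5% DMSO; incubation: 6 h compound treatment, 37 °C; measured by: Steady-Glo luciferase luminescence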
XBP1 UPR activ = activators of adaptive XBP1 UPR arm, primary screen, cell-based, CHO-XBP1 luciferase reporter, luminescence, uHTS; IRE1-XBP1 UPR activation; percent of tunicamycin response, DMSO as zero; activation, % at 20 µM; 330,000 tested, 0.33% active; AID 463104, 2010;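 active = versus positive control, 20 µM dose yields 30% or more activation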;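 also: 100% = tunicamycin at 10 µg/mL and 0% = DMSO only wells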
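Assay system: CHO-XBP1 luciferase reporter cells; Schedule: 6 h treatment, 37 °C; Detection: glow luminescence from Steady-Glo reagent; Benchmarks: high control tunicamycin 10 µg/mL final, low control DMSO vehicle only.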
CHOP inhibitor = inhibitors of CHOP promoter induction, primary screen, cell-based, unfolded protein response, luciferase reporter; CHO-K1 CHOP-promoter luciferase, tunicamycin-induced, 15-18 h; inhibition, % at 10 µM; 220,000 tested, 3.8% active;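 active = compounds that reduced the stress-induced luciferase reporter signal by more than about 70% of percent inhibition, limit read from the data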;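 also: 0% = tunicamycin plus vehicle and 100% = wells without tunicamycin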
A1 inh = caspase 3/7 activation in MEF A1-2A-BIM cells, primary screen, A1 inhibitor project, cell-based, luminescence, HTS; Caspase-Glo 3/7 luminescence, 3 h; percent of clofoctol response, vehicle zero; caspase activation, % (no concentration beside the values); 330,000 tested, 0.066% active; AID 2462, 2010;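 active = over half of replicate activation scores above 10%, or exactly half above 10 with the replicate mean above 10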
CHOP UPR conf = activators of apoptotic CHOP UPR arm, confirmation, cell-based, CHO-CHOP luciferase reporter, single concentration | 1,000 tested, 64% active | shares compounds with CHOP UPR activ | AID 463112, 2010 | CHO-CHOP cells, CHOP-luciferase reporter luminescence; percent of tunicamycin response, DMSO as zero | activation, % at 10 µM; in the data active = activation above about 33%;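 also: 0% = DMSO wells and 100% = tunicamycin 10 µg/mL wells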
An asterisk follows results filed as active; nt = not tested or not shown. The full list was thinned out, with hits kept by preference.

SMILES	CHOP UPR activ	XBP1 UPR activ	CHOP inhibitor	A1 inh	CHOP UPR conf
Cc1ccc(C(=O)/C=C/c2ccc(-c3ccc(C)cc3)o2)cc1	94*	18	62	0	-1
CN1CCN(c2cc(=O)n(C3CCCCC3)c(=O)[nH]2)CC1	1	2	9	0	nt
COc1ccc(N(CC(=O)Nc2cccc(C)c2)S(=O)(=O)c2c(C)noc2C)cc1	-1	-9	nt	0	nt
O=C(CSc1nc2ccccc2c(=O)[nH]1)c1ccccc1	2	1	-12	1	nt
CCOc1cccc2cc(-c3csc(NC(=O)CCC(=O)N4CCC(C)CC4)n3)c(=O)oc12	95*	37*	86*	-1	16
O=C1c2cc(F)ccc2-n2c1nc1ccccc1c2=O	77*	12	nt	-1	30
CCOC(=O)c1c(-c2ccco2)csc1NC(=O)COC(=O)c1cnccn1	2	0	nt	0	nt
COc1cccc(N=Nc2ccc(O)c3ncccc23)c1	107*	7	nt	-8	86*
CCOc1cc(/C=N\NC(=O)c2ccc(NC(=O)CC)cc2)ccc1OC(=O)c1ccccc1	57*	26	75*	0	4
Oc1c(Cl)cc(CN2CCOCC2)c2cccnc12	134*	20	nt	1	128*
N=C1/C(=C/c2cccn2-c2ccc([N+](=O)[O-])cc2)C(=O)N=C2SC=CN12	54*	8	56	0	14
C=CCn1nc([N+](=O)[O-])nc1Sc1cccc2cccnc12	168*	14	88*	1	230*
COc1cccc(Oc2ccc(C(F)(F)F)cc2NC(=O)CN2C(=O)NC3(CCCC3)C2=O)c1	0	-3	nt	-1	nt
CN(C)C(=S)N=Nc1[nH]c2ccccc2c1O	466*	7	-127	0	341*
C=CCn1cnc2c(c1=O)c1nc3ccccc3nc1n2/N=C/c1cc(OC)c(OC)c(OC)c1	20	11	31	0	nt
Cc1ccc(S(=O)(=O)Nc2ccc(Cl)cn2)cc1C	-1	-1	nt	0	nt
O=C(CS(=O)(=O)c1ccccc1)NCc1ccc(Cl)cc1	2	-2	nt	0	nt
Cc1nc([N+](=O)[O-])c(Br)n1CC(=O)c1ccc(Br)cc1	75*	-3	-31	0	43*
CCC1CCc2c(sc(N)c2C(N)=O)C1 (stereo not given)	-2	-3	25	1	nt
O=C(N/N=C/c1ccccn1)c1cc(-c2ccccc2)nc2ccccc12	133*	-4	3	0	131*
CC(Oc1ccc2c3c(c(=O)oc2c1)CCCC3)C(=O)NCC(O)c1ccccc1 (stereo not given)	-1	-9	nt	0	nt
C/C(=N\NC(=O)c1ccc(Cl)cc1)c1ccccn1	407*	2	nt	-5	403*
Cc1cccc(-c2noc(CCC(=O)NCc3ccccc3)n2)c1	-3	0	8	-1	nt
O=C(NCc1cccnc1)/C(=C/c1ccc(-c2cccc(Cl)c2)o1)S(=O)(=O)c1ccccc1	83*	-8	94*	1	114*
Cc1nnc(SCC(=O)Nc2ccccc2NC(=O)CSc2nnc(C)s2)s1	0	-1	17	0	nt
SMILES	CHOP UPR activ	XBP1 UPR activ	CHOP inhibitor	A1 inh	CHOP UPR conf
CC(=O)NCc1ccc(S(=O)(=O)N2CCN(S(=O)(=O)c3ccc4ccccc4c3)CC2)cc1	-2	0	nt	nt	nt
COc1ccccc1N(CC(=O)Nc1ccccc1C(F)(F)F)S(=O)(=O)c1cccs1	1	-1	nt	0	nt
O=C(Nc1ccccc1[N+](=O)[O-])c1cccc(N2C(=O)CCC2=O)c1	1	-3	nt	-1	nt
O=C(/C=C\c1ccc(-c2ccccc2)o1)c1ccccc1	79*	10	52	1	4
COC(=O)[C@@H]1[C@@H](C#N)C2(c3ccccc3-c3ccccc32)N(c2ccc(Cl)cc2)N1C#N	92*	4	82*	3	55*
CC(OC(=O)c1c[nH]c2ccccc12)C(=O)N1CCCC1 (stereo not given)	90*	-1	nt	1	-1
O=C(O)c1cc(N=Cc2c(O)c3ccccc3oc2=O)ccc1O	2	-4	nt	-13	nt
CSc1ccccc1NC(=O)CN(C)C(=O)COc1cccc2cccnc12	48*	13	nt	-1	12
O=C(Nc1ccc(Cl)cc1)c1nc[nH]c1C(=O)NCCCNC(=O)c1[nH]cnc1C(=O)Nc1ccc(Cl)cc1	16	14	nt	13*	nt
O=S(=O)(NC1CCCCC1Nc1ccc(Cl)cc1)c1ccccc1 (stereo not given)	3	-3	51	-2	nt
COc1cc(/C=N/NC(=O)c2cccc([N+](=O)[O-])c2)cc(OC)c1O	-1	-2	-1	0	nt
Oc1c(CN2CCc3ccccc3C2)cc(Cl)c2cccnc12	86*	21	nt	0	325*
CCOC(=O)c1cnc(-n2nc(C)cc2C)nc1NC(C)c1ccccc1 (stereo not given)	73*	30	43	nt	29
O=C(N/N=C/c1cccnc1)c1cc2ccccc2o1	1	5	-8	1	nt
Cc1ccc(S(=O)(=O)NCC(=O)OCCOc2cccc(Cl)c2)cc1	0	0	nt	0	nt
N#CC1=C(N)OC2=C(CC/C2=C\c2ccccc2)C1c1ccccc1 (stereo not given)	104*	3	58	0	180*
C=CCc1cccc(/C=N/NC(=O)c2ccccc2OC)c1O	127*	3	-37	-2	2
CCc1ccc(NC(=O)[C@H](Cc2ccccc2)NC(=O)C2CCN(C(=O)[C@@H](N)CC(C)C)CC2)cc1	-1	-2	nt	-1	nt
Cc1ccc(SC(=O)c2c(C)noc2-c2cc(C)on2)cc1	57*	-4	18	-1	18
Cc1cc(/C=C2/NC(=O)N(Cc3ccccc3F)C2=O)c(C)n1C(C)C	3	4	72*	0	nt
Cc1ccc(S(=O)c2snnc2C)cc1 (stereo not given)	3	2	nt	0	nt
CCOC(=O)c1ccc(Oc2nc(SC)nc(N(C)C)n2)cc1	-1	-2	69	0	nt
CC(NC(=O)C(C)N1CCN(Cc2ccccc2)CC1)c1ccc(F)cc1 (stereo not given)	2	-3	nt	1	nt
CC(=O)Cc1nsc(NC(=O)c2ccc(-c3cccc(Cl)c3)o2)n1	1	1	5	0	nt
CCOC(=O)c1ccc(COC(=O)c2ccc3c(c2)-c2ccccc2C3=O)cc1	0	-4	11	0	nt
O=C(CCS(=O)(=O)c1ccccc1)N(CCCN1CCOCC1)c1nc2ccc(F)cc2s1	57*	-7	nt	5.3*	21
Cn1c(=O)[nH]c(=O)c2c1nc(Sc1ccccc1)n2CCc1ccccc1	2	2	29	0	nt
